# Peptide text beside a SMILES is read from it. * marks the point of attachment. Cbz = O=C(OCc1ccccc1)*
# Molecular target: T1, Caspase-1 (Homo sapiens, UniProt P29466)
# T1 sequence (P29466 whole entry): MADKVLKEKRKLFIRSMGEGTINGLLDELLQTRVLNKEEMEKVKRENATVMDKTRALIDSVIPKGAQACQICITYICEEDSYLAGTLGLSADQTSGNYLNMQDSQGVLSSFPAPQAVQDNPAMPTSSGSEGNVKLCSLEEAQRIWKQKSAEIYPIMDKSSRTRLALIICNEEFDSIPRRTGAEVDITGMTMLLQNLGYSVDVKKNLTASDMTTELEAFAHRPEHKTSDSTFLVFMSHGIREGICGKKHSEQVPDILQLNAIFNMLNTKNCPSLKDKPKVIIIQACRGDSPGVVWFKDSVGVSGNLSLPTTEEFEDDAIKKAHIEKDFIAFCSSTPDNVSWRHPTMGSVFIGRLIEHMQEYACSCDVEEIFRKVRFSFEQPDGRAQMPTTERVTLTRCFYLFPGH
# Assay: Reversible Inhibition constants against IL-1 beta converting enzyme (ICE)
# Procedure, shortened: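 Fluorescence progress curves are recorded at 37 °C over 30 min. Ki for reversible inhibitors is derived by a method from a cited reference. Determinations are in triplicate, standard error <10%.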
row,SMILES,Ki [µM]
1,O=C[C@H](CC(=O)O)NC(=O)[C@@H]1CCCN2C(=O)CC[C@H](NC(=O)c3ccc(OCC(=O)O)cc3)C(=O)N12,0.001
2,O=C[C@H](CC(=O)O)NC(=O)[C@@H]1CCCN2C(=O)CC[C@H](NC(=O)c3ccccc3)C(=O)N12,0.005
3,O=C[C@H](CC(=O)O)NC(=O)[C@@H]1CCCN2C(=O)CC[C@H](NC(=O)OCc3ccccc3)C(=O)N12,0.025
4,CC(C)[C@H](NC(=O)OCc1ccccc1)C(=O)N[C@@H](C)C(=O)N[C@@H](CC(=O)O)C(=O)O (Cbz-Val-Ala-Asp-OH),0.015

# Molecular target: T2, Caspase-1 (Homo sapiens) (UniProt P29466)
# T2 sequence (whole entry): T1 sequence (P29466 whole entry)
# Assay: Second order rate constants were tested for inhibition of IL-1 beta converting enzyme (ICE)
# Procedure, shortened: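 Fluorogenic progress-curve assay: ICE in 10 mM HEPES pH 7.5, 25% glycerol, 1 mM DTT, with 10 µM Suc-Tyr-Val-Ala-Asp-AMC; read at 37 °C over 30 min. Inactivation rates are taken from nonlinear progress curves by the Tian–Tsou method, giving second-order rate constants. Determinations are in triplicate, standard error <10%.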
row,SMILES,K obs / 1 [M⁻¹ s⁻¹]
1,O=C(O)C[C@H](NC(=O)CN1C(=O)[C@@H](NC(=O)OCc2ccccc2)COc2ccccc21)C(=O)COC(=O)c1c(Cl)cccc1Cl,44000
2,O=C(O)CSc1ccc(C(=O)N[C@H]2CCC(=O)N3CCC[C@@H](C(=O)N[C@@H](CC(=O)O)C(=O)COc4cc(C(F)(F)F)nn4-c4ccc(Cl)cc4)N3C2=O)cc1,1.22e+06
3,O=C(O)C[C@H](NC(=O)[C@@H]1CCCN2C(=O)CC[C@H](NC(=O)OCc3ccccc3)C(=O)N12)C(=O)COc1cc(C(F)(F)F)nn1-c1ccccc1,413000
4,CC(C)[C@H](NC(=O)c1ccc(CN2CCOCC2)cc1)C(=O)N[C@@H](C)C(=O)N[C@@H](CC(=O)O)C(=O)COc1cc(C(F)(F)F)nn1-c1ccccc1,186000
5,O=C(O)C[C@H](NC(=O)Cn1c(-c2ccc(F)cc2)ncc(NC(=O)OCc2ccccc2)c1=O)C(=O)COc1cc(C(F)(F)F)nn1-c1ccc(Cl)cc1,310000
6,Cc1nccn1Cc1ccc(C(=O)N[C@H]2CCC(=O)N3CCC[C@@H](C(=O)N[C@@H](CC(=O)O)C(=O)COC(=O)c4c(Cl)cccc4Cl)N3C2=O)cc1,340000
7,CC(C)[C@H](NC(=O)OCc1ccccc1)C(=O)N[C@@H](C)C(=O)N[C@@H](CC(=O)O)C(=O)COC(=O)c1c(Cl)cccc1Cl,432000
8,CN(C)Cc1ccc(C(=O)N[C@H]2CCC(=O)N3CCC[C@@H](C(=O)N[C@@H](CC(=O)O)C(=O)COc4cc(C(F)(F)F)nn4-c4ccc(Cl)cc4)N3C2=O)cc1,162000
9,O=C(O)C[C@H](NC(=O)[C@@H]1CCCN2C(=O)CC[C@H](NC(=O)OCc3ccccc3)C(=O)N12)C(=O)COC(=O)c1c(Cl)cccc1Cl,572000
10,CC(C)[C@H](NC(=O)OCc1ccccc1)C(=O)N[C@@H](C)C(=O)N[C@@H](CC(=O)O)C(=O)COc1cc(C(F)(F)F)nn1-c1ccc(Cl)cc1,340000
11,O=C(O)CCCc1ccc(C(=O)N[C@H]2CCC(=O)N3CCC[C@@H](C(=O)N[C@@H](CC(=O)O)C(=O)COc4cc(C(F)(F)F)nn4-c4ccc(Cl)cc4)N3C2=O)cc1,800000
12,CC(C)[C@H](NC(=O)c1ccc(CN2CCN(C)CC2)cc1)C(=O)N[C@@H](C)C(=O)N[C@@H](CC(=O)O)C(=O)COc1cc(C(F)(F)F)nn1-c1ccc(Cl)cc1,200000
13,CSc1ccc(C(=O)N[C@H](C(=O)N[C@@H](C)C(=O)N[C@@H](CC(=O)O)C(=O)COc2cc(C(F)(F)F)nn2-c2ccccc2)C(C)C)cc1,800000
14,C[C@@H](C(=O)N[C@@H](CC(=O)O)C(=O)COc1cc(C(F)(F)F)nn1-c1ccccc1)N1CC[C@H](NC(=O)OCc2ccccc2)C1=O,31800
15,O=C(O)C[C@H](NC(=O)Cn1c(-c2ccc(F)cc2)ncc(NC(=O)OCc2ccccc2)c1=O)C(=O)COC(=O)c1c(Cl)cccc1Cl,268000
16,O=C(O)C[C@H](NC(=O)CN1C(=O)[C@@H](NC(=O)OCc2ccccc2)COc2ccccc21)C(=O)COc1cc(C(F)(F)F)nn1-c1ccc(Cl)cc1,114000
17,CSc1ccc(C(=O)Nc2cnc(-c3ccc(F)cc3)n(CC(=O)N[C@@H](CC(=O)O)C(=O)COc3cc(C(F)(F)F)nn3-c3ccc(Cl)cc3)c2=O)cc1,110000
18,O=C(O)C[C@H](NC(=O)[C@@H]1CS[C@H]2CC[C@H](NC(=O)OCc3ccccc3)C(=O)N21)C(=O)COc1cc(C(F)(F)F)nn1-c1ccccc1,42000
19,CN1CCN(Cc2ccc(C(=O)N[C@H]3CCC(=O)N4CCC[C@@H](C(=O)N[C@@H](CC(=O)O)C(=O)COC(=O)c5c(Cl)cccc5Cl)N4C3=O)cc2)CC1,210000
20,O=C(O)C[C@H](NC(=O)[C@@H]1CCCN2C(=O)CC[C@H](NC(=O)OCc3ccccc3)C(=O)N12)C(=O)COc1cc(C(F)(F)F)nn1-c1ccc(Cl)cc1,437000
21,O=C(O)C[C@H](NC(=O)[C@@H]1CCCN2C(=O)CC[C@H](NC(=O)c3ccc(CN4CCOCC4)cc3)C(=O)N12)C(=O)COC(=O)c1c(Cl)cccc1Cl,425000

# Species: Homo sapiens
# Assay: Inhibitory concentration against IL1-beta production in human monocytes
# Type: functional
row,SMILES,IC50 [µM]
1,O=C[C@H](CC(=O)O)NC(=O)[C@@H]1CCCN2C(=O)CC[C@H](NC(=O)c3ccccc3)C(=O)N12,1
